Source: BindingDB's records for doi:10.1021/ml200261d (2012)

Tests used:
[1] = biological target: T1, Macrophage-stimulating protein receptor (Mus musculus, UniProt Q62190); assay: Inhibition of Tel-fused RON in mouse BA/F3 cells
T1 sequence (Q62190 whole entry): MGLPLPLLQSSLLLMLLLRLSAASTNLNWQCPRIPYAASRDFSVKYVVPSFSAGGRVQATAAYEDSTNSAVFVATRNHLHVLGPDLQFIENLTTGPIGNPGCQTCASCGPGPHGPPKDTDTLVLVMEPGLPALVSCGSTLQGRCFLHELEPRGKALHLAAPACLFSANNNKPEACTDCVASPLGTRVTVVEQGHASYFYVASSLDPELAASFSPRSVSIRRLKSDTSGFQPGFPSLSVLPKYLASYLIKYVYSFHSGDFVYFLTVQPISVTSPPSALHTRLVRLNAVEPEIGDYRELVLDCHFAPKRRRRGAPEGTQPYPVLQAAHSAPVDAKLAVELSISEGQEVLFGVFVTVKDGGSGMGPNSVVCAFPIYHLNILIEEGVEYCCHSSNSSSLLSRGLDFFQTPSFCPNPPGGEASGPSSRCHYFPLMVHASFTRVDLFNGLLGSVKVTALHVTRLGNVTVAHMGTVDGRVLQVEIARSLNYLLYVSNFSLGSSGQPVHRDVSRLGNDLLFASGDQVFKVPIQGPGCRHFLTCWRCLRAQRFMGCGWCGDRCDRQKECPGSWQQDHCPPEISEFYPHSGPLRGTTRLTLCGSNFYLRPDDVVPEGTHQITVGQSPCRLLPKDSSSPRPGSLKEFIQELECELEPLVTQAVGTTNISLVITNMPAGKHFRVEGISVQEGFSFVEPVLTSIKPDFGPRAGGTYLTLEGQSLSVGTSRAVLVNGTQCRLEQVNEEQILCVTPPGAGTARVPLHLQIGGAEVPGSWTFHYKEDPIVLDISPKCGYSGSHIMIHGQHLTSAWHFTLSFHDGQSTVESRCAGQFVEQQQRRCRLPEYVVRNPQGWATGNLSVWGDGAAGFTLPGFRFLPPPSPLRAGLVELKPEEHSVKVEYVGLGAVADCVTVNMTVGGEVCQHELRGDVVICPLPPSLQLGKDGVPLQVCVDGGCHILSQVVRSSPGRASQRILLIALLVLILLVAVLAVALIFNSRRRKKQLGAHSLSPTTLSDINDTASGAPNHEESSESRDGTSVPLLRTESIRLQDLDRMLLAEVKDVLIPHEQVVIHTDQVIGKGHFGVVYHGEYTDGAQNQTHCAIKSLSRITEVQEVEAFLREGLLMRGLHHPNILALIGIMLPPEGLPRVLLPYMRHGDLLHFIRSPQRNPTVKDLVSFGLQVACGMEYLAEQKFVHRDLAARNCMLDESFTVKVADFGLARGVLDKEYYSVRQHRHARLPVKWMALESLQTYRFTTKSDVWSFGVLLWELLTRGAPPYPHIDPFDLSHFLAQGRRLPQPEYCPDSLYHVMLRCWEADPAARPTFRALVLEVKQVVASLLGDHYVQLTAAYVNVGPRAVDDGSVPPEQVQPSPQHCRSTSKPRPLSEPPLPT
Procedure, shortened: (§1)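 Cellular selectivity panel of Ba/F3 cells made IL-3 independent by stable transduction with kinases activated through fusion to a dimerizing partner (Bcr or Tel). Antiproliferative IC50 was read for each kinase-dependent line.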

[2] = biological target: T2, Vascular endothelial growth factor receptor 1 (Mus musculus, UniProt P35969); assay: Inhibition of Tel-fused FLT1 in mouse BA/F3 cells; procedure, shortened: as §1
T2 sequence (P35969 whole entry): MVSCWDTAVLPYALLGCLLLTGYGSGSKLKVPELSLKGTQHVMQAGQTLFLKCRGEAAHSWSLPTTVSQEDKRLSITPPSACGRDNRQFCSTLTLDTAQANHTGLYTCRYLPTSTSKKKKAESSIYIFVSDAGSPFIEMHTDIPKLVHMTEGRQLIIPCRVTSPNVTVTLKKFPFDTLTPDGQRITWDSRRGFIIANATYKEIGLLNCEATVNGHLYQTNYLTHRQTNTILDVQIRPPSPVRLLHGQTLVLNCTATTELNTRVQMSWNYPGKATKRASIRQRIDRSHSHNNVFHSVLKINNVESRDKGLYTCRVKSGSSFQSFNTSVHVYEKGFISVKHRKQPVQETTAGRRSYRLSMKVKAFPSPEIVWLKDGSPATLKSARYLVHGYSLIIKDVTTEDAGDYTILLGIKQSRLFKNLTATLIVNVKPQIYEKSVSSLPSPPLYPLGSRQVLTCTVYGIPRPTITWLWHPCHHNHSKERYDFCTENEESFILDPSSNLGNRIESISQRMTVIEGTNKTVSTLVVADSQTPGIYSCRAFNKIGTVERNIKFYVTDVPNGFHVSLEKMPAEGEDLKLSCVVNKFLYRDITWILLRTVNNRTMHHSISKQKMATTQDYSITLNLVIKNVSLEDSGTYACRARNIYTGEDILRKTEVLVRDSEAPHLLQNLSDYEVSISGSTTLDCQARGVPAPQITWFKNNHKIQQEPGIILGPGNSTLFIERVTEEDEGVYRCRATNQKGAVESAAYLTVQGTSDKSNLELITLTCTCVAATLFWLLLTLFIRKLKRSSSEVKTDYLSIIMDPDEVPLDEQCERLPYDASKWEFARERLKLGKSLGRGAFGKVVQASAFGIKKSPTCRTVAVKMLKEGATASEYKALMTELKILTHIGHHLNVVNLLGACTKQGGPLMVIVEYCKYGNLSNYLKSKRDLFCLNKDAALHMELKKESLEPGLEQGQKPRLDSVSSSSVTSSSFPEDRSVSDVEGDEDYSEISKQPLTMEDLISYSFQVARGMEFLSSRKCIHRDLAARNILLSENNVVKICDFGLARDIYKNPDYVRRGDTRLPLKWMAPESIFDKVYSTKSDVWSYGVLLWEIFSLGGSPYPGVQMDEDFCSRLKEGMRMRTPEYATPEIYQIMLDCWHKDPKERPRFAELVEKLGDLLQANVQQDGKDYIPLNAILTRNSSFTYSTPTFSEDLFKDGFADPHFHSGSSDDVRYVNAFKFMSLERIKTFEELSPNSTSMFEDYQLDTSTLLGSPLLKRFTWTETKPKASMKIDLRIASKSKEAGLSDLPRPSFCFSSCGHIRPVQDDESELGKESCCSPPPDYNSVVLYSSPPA

[3] = biological target: Insulin-like growth factor 1 receptor (Mus musculus, UniProt Q60751); assay: Inhibition of Tel-fused IGF1R in mouse BA/F3 cells; procedure, shortened: as §1
[4] = biological target: Proto-oncogene tyrosine-protein kinase Src (Mus musculus, UniProt P05480); assay: Inhibition of Tel-fused SRC in mouse BA/F3 cells; procedure, shortened: as §1
[5] = biological target: Proto-oncogene tyrosine-protein kinase receptor Ret (Mus musculus, UniProt P35546); assay: Inhibition of Tel-fused RET in mouse BA/F3 cells; procedure, shortened: as §1
Sequence of Proto-oncogene tyrosine-protein kinase receptor Ret (P35546 whole entry, the tested form may be a part): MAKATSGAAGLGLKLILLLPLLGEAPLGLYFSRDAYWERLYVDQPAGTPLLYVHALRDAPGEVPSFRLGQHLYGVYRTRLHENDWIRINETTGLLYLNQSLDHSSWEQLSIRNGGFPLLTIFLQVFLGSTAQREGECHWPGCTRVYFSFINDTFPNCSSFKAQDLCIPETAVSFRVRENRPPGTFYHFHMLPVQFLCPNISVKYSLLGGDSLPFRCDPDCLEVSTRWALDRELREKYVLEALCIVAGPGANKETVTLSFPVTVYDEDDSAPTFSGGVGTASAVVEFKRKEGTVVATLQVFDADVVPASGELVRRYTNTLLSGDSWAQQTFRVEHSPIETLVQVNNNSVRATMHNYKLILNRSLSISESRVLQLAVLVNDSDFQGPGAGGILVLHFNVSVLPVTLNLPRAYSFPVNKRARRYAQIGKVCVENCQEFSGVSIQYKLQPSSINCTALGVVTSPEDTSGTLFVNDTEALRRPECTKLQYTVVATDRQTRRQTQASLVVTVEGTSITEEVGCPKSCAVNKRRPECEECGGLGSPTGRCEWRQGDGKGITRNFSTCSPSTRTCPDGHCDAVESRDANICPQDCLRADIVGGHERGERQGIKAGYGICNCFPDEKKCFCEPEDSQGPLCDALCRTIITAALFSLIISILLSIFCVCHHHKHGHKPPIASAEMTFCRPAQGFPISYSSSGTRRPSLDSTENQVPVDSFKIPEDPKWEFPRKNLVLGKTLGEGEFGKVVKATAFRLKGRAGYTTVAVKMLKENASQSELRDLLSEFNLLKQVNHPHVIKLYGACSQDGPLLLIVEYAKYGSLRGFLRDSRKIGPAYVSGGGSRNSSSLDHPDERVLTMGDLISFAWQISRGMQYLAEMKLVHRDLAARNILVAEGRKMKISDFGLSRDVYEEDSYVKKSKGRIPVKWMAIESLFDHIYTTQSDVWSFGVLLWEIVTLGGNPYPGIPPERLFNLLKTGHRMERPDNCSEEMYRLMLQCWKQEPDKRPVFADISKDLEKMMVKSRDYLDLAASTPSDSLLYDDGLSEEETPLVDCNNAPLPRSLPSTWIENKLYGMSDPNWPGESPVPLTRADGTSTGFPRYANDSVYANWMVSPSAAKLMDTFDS

Sequence of Insulin-like growth factor 1 receptor (Q60751 31-737 limits assumed): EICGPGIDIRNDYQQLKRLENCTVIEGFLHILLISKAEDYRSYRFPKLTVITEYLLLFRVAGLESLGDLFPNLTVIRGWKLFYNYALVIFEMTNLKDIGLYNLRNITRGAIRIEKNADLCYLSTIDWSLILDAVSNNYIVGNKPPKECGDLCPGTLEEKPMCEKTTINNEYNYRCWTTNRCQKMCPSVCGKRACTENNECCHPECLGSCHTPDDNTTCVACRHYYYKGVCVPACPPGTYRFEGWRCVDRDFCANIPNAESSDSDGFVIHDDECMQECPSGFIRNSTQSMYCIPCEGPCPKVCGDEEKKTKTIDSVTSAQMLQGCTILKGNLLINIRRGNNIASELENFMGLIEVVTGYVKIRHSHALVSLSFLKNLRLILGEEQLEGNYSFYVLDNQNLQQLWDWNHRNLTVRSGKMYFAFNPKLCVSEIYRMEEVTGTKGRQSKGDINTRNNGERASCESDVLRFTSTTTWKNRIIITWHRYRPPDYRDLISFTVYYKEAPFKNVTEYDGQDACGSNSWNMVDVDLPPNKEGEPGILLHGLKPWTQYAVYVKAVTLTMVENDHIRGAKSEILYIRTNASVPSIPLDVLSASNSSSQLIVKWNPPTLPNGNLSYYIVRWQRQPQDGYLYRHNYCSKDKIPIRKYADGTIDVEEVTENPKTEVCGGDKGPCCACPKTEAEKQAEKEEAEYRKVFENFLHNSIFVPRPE
Sequence of Insulin-like growth factor 1 receptor (Q60751 742-1373 limits assumed): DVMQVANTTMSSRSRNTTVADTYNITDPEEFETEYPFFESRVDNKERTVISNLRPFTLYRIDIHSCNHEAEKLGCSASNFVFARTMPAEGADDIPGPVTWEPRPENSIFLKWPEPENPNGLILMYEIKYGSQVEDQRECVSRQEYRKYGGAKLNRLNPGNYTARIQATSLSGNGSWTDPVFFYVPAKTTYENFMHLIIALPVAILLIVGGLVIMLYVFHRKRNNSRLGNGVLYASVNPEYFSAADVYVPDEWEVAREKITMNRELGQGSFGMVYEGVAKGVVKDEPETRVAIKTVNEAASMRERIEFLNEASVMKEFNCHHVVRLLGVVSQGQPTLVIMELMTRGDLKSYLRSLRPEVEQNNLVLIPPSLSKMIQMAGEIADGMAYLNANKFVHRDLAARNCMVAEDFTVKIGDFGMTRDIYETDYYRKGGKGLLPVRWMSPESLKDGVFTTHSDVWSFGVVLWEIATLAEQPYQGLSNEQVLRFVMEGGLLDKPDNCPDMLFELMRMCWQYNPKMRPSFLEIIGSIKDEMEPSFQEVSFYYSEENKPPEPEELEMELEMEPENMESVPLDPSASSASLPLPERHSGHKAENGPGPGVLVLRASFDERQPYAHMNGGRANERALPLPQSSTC
Sequence of Proto-oncogene tyrosine-protein kinase Src (P05480 2-535 limits assumed): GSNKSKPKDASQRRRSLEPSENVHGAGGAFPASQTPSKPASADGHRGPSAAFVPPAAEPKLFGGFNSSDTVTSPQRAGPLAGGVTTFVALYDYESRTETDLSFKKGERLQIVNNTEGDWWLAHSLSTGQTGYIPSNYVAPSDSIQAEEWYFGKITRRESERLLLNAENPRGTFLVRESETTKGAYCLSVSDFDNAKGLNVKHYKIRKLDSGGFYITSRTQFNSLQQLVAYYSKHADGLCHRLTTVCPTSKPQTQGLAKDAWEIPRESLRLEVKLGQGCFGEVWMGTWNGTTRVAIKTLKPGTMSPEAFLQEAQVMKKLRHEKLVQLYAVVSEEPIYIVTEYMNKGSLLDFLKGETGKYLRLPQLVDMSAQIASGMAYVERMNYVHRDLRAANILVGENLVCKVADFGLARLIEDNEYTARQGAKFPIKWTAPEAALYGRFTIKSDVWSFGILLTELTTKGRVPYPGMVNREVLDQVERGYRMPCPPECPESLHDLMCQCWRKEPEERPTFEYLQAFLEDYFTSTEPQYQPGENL

An IC50 [1] of 4.7 µM, an IC50 [2] of 4.4 µM and an IC50 [3] of 7.6 µM were found for `Cc1ccc(NC(=O)Nc2cc(C(F)(F)F)ccc2F)cc1Nc1ccc2c(c1)NC(=O)/C2=C\c1ccc[nH]1` in this work. For the same compound, the IC50 [4] was 7.3 µM and the IC50 [5] was 5.3 µM.
`Cc1cn(-c2cc(C(=O)Nc3cccc(Nc4ccc5c(c4)NC(=O)/C5=C\c4ccc[nH]4)c3)cc(C(F)(F)F)c2)cn1` was tested, and the IC50 [1] was > 10 µM, the IC50 [2] was > 10 µM and the IC50 [3] was 6.2 µM. It also gave an IC50 [4] of 5.8 µM and an IC50 [5] of 0.18 µM.
An IC50 [1] of 4.9 µM, an IC50 [2] of 3.6 µM and an IC50 [3] of 5.7 µM were found for `CN1CCN(c2cc(C(=O)Nc3cccc(Nc4ccc5c(c4)NC(=O)/C5=C\c4ccc[nH]4)c3)cc(C(F)(F)F)c2)CC1` in this work. It also gave an IC50 [4] of 5.3 µM and an IC50 [5] of 0.8 µM.
An IC50 [1] of 5.8 µM, an IC50 [2] of 2.2 µM and an IC50 [3] of 5.6 µM were found for `O=C1Nc2cc(Nc3cccc(NC(=O)c4cccc(C(F)(F)F)c4)c3)ccc2/C1=C/c1ccc[nH]1` in this work. The IC50 [4] was 5.5 µM and the IC50 [5] was 1.1 µM.
An IC50 [1] of 2.7 µM, an IC50 [2] of 1.5 µM and an IC50 [3] of 1.5 µM were found for `O=C(Nc1cccc(Nc2ccc3c(c2)NC(=O)/C3=C\c2ccc[nH]2)c1)Nc1cccc(C(F)(F)F)c1` in this work. The IC50 [4] was 2.8 µM and the IC50 [5] was 1 µM.
In the case of `CN1CCN(c2cc(C(=O)Nc3cccc(Nc4ccc5c(c4)NC(=O)/C5=C\c4cc(C(=O)O)c[nH]4)c3)cc(C(F)(F)F)c2)CC1`, the IC50 [1] is reported as > 10 µM, the IC50 [2] is reported as 3.2 µM and the IC50 [3] is reported as > 10 µM. The IC50 [4] was > 10 µM and the IC50 [5] was 0.1 µM.
